Measured values of several laboratories.
Protocols differ between the studies behind these lines.
Target: Histamine H2 receptor (HRH2, Homo sapiens, UniProt P25021)
Tested at: 10 µM

SMILES	test	measurement	value
CC(C)N1CCC[C@H]1CNC(=O)c1cn(C2CCCC2)c(=O)c2c1c1ccccc1n2C	ligand displacement, radioligand	inhibition	25%
N#CC1(c2ccccn2)CCN(Cc2cc(C(=O)O)c(=O)n3ccccc23)CC1	cell-free assay	inhibition	11.7%
CCN(CC)CCCC[C@H](NC(=O)[C@H](CC(C)C)NC(=O)[C@H](C)NC(=O)[C@H](Cc1ccccc1)NC(=O)c1ccc(C(C)(C)C)cc1)C(=O)N[C@@H](CO)C(=O)OC	ligand displacement, radioligand	inhibition	1%
Cn1cncc1[C@@](O)(COc1ccc(C#N)cc1-c1ccc(OC(F)(F)F)cc1)c1ccc(C#N)cc1	ligand displacement	inhibition	5.38%
Nc1ncc(-c2nc(N3CCOCC3)nc(N3CCOCC3)n2)c(C(F)F)n1	cell-free assay, radioligand	remaining signal	106%
COc1ccc(S(=O)(=O)N2CCCCC2)cc1C	ligand displacement, radioligand	inhibition	< 30%
CCCCCCCCCCCC(=O)OC[C@@H](COP(=O)(O)OCCNC(=O)c1ccc(Cn2c(=O)[nH]c3c(N)nc(OCCOC)nc32)cc1)OC(=O)CCCCCCCCCCC	ligand displacement, radioligand	inhibition	40%
Clc1ccc2c(C3CCN(CCc4c[nH]c5ccccc45)CC3)c[nH]c2c1	ligand displacement, radioligand	inhibition	53%
c1ccc(C(NCCNC(c2ccccc2)c2ccccc2)c2ccccc2)cc1	cell-free assay	inhibition	99%
CC(C)Cn1cnc2c(N)nc3ccccc3c21	ligand displacement, radioligand	inhibition	63%
C[C@H](C(=O)N[C@H]1COc2ccccc2[C@@H]1S(C)(=O)=O)c1ccc(F)cc1	cell-free assay	inhibition	-11%
COCc1c(-c2cc3cc(C)cc(OC)c3s2)c2c(N)ncnn2c1CN1CCNC(=O)C1	ligand displacement, radioligand	inhibition	-8%
